Experiments:
[1] = target: T1, Glucocorticoid receptor (Homo sapiens, UniProt P04150); assay: Displacement of FITC-dexamethasone from human recombinant glucocorticoid receptor alpha by fluorescence polarization assay
T1 sequence (P04150 whole entry): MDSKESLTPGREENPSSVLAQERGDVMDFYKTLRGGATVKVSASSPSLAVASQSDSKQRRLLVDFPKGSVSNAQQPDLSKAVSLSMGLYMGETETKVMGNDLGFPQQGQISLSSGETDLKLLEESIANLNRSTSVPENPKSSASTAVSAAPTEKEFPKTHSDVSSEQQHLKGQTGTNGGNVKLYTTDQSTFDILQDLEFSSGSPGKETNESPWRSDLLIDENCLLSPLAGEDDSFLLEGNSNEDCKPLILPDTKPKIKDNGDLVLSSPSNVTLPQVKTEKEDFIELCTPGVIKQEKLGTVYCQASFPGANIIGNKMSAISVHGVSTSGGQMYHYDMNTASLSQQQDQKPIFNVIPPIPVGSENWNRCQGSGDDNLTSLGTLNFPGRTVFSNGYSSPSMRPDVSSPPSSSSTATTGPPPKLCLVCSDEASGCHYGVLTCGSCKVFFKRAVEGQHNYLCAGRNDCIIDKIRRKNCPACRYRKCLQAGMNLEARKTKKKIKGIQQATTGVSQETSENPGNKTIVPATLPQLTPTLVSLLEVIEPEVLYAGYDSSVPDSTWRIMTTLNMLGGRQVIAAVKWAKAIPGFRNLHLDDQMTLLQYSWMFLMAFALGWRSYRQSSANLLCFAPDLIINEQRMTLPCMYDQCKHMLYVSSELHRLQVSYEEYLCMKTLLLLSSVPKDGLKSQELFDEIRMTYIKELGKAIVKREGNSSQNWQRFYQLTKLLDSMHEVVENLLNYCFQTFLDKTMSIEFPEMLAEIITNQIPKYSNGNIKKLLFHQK

[2] = target: T2, Estrogen receptor (Homo sapiens, UniProt P03372); assay: Displacement of […] from estrogen receptor alpha by fluorescence polarization assay
T2 sequence (P03372 whole entry): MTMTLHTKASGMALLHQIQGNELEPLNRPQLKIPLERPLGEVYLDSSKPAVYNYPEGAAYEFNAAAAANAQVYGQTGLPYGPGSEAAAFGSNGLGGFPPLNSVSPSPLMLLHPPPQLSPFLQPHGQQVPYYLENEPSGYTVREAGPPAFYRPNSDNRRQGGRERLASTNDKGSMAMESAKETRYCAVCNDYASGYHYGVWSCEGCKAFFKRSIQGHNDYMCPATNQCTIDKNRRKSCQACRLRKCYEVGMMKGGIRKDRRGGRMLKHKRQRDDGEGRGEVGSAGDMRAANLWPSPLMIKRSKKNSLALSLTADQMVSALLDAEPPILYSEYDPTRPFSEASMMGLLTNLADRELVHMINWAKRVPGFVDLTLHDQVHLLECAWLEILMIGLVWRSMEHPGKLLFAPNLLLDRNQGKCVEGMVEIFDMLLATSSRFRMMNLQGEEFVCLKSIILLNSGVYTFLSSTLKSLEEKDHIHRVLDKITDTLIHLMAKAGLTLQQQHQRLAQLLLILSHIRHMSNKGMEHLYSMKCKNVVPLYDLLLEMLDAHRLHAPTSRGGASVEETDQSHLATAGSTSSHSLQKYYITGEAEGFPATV
Summary of the method: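 Fluorescence polarization competition binding: the test compound competes with a fluorescently labelled ligand for binding to the full-length receptor or its ligand-binding domain. IC50 is fitted from the polarization signal with a four-parameter logistic equation. Ki is derived by Cheng–Prusoff, Ki = IC50/(1 + ligand concentration/Kd). Values are means of duplicate experiments.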

[3] = target: T3, Androgen receptor (Homo sapiens, UniProt P10275); assay: Displacement of fluorescently labeled ligand from androgen receptor by fluorescence polarization assay
T3 sequence (P10275 whole entry): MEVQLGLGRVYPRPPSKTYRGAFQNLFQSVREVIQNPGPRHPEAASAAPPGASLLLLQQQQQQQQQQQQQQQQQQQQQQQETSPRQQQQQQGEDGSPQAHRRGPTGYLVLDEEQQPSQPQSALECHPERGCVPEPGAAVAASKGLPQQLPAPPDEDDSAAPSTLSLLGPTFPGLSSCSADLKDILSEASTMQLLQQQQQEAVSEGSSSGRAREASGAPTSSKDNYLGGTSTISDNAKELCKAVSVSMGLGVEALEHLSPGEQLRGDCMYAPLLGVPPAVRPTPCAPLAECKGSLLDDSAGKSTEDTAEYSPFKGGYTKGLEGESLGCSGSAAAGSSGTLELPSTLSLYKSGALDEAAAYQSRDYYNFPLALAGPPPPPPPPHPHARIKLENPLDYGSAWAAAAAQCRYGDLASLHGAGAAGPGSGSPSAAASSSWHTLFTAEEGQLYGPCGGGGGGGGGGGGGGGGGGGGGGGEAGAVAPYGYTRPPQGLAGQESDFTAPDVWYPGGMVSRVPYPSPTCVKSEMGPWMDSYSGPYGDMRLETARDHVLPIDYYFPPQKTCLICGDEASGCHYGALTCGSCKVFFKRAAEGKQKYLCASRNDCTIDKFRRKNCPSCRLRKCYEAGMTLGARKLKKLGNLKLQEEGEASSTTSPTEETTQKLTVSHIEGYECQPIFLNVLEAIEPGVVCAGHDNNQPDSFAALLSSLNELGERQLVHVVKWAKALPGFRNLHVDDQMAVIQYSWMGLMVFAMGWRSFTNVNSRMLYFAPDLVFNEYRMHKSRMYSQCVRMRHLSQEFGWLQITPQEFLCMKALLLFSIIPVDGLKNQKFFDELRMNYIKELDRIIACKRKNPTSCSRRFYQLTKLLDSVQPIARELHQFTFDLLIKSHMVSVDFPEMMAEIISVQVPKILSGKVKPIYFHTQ

| Structure (SMILES) | Ki [1] | Ki [2] | Ki [3] |
| --- | --- | --- | --- |
| C[C@@]1(C(=O)Nc2nccs2)CC2(C#N)c3ccccc3C1c1ccccc12 | 0.0009 µM | 26.3 µM | > 10 µM |
| C[C@@]1(C(=O)Nc2nccs2)CC2c3ccccc3C1c1ccccc12 | 0.0013 µM | 15 µM | 7.4 µM |
